Results of several laboratories.
Protocols differ between the studies behind these lines.
Sample: plasma

SMILES | test system | setting | half-life [min]
COCCOc1cnc2ccn([C@H](C)c3nnc4c(F)cc(-c5cnn(C)c5)cn34)c(=O)c2c1 | human | oral, 100 mg, multiple doses, once daily, patients | 546
Cn1cc(-c2ccc(S(=O)(=O)[C@@H]3C[C@@H](C(=O)NC4(C#N)CC4)N(C(=O)C4(C(F)(F)F)CC4)C3)c(C(F)(F)F)c2)cn1 | human | oral, 300 mg, single dose, fasted, healthy volunteers | 960
C#C[C@]1(COP(=O)(O)OP(=O)(O)OP(=O)(O)O)O[C@@H](n2cnc3c(N)nc(F)nc32)C[C@@H]1O | human | oral, 400 mg, single dose | 8580
COc1ccc([C@@H]2CN(C(=O)[C@@H](O)CO)C[C@@]2(C)[C@@H](C)O)cc1OC1CN(c2ccc(C)cn2)C1 | human | oral, 40 mg, single dose, healthy volunteers | 726
COc1cc(C(=O)NC2CCN(C)CC2)c(F)cc1Nc1ncc(C(F)(F)F)c(Oc2cccc3c2C(=O)N(C)C3)n1 | human | oral, 100 mg, multiple doses, once daily, patients | 1130
C[C@@H](Nc1cc(F)cc(F)c1)c1cc(C(=O)N(C)C)cc2c(=O)cc(N3CCOCC3)oc12 | human | oral, 240 mg, single dose, patients | 374
CO[C@H]1CC[C@H](N2C(=O)CNc3ncc(-c4ccc(C(C)(C)O)nc4)nc32)CC1 | human | oral, 45 mg, patients | 292
CC(C)(O)c1ccccc1-c1ccc2[nH]c(/C=C/c3ccc(C(F)(F)F)cc3)nc2c1 | male human | oral, 15 mg, single dose, fasted, healthy volunteers | 3560
CC(C)n1cc(C#N)c2cc(-n3cc(C(=O)O)cn3)ccc21 | male human | oral, 600 mg, single dose, fasted, healthy volunteers | 714
CO[C@@H]1[C@H](OC(=O)N2CC(CCN3CCOCC3)C2)CC[C@]2(CO2)[C@H]1[C@@]1(C)O[C@@H]1CC=C(C)C | human | subcutaneous, 3.6 mg, single dose, healthy volunteers | 28.2
CC(C)(Sc1ccncc1-c1ccc(C#N)c2ccccc12)C(=O)O | male human | oral, 40 mg, single dose, fasted, healthy volunteers | 571
c1cnc2ccc(Nc3nc(NC4CC4)c4nc[nH]c4n3)cc2c1 | human | oral, 50 mg/m², patients | 120
